Data on eight molecules can be found in article PMC9043816 (RSC Advances, 2021).

The IC50 is the concentration that inhibits the measured activity by half.

Assay [1] has as its system human cervical carcinoma cell line (HeLa). The assay can be described thus: MTS cytotoxicity assay, HeLa. In kind it is cell-based. Summed up:
(§1)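 Cells grown in DMEM or RPMI 1640 with 10% FBS and penicillin/streptomycin (37 °C, 5% CO2), seeded at 4000–6000 cells per mL, then after 24 h treated for 48 h with several concentrations (DMSO stock 100 mM). Medium replaced, MTS added for 3 h at 37 °C, A492 read. Inhibition % relative to untreated and blank; IC50 by curve fitting; at least three wells per concentration.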
A general note: Tetrazolium dyes change colour on reduction, which living cells bring about.

Assay [2] deals with human breast carcinoma cell line (MCF-7). Put plainly: MTS cytotoxicity assay, MCF-7. Type of assay: cell-based. The gist of the method: as §1
Assay [3] relates to human hepatoma carcinoma cell lines (HepG2). Put plainly: MTS cytotoxicity assay, HepG2. Type of assay: cell-based. The gist of the method:
as §1

In assay [4] the test system is human tongue carcinoma cell line (SCC-15). Put plainly: MTS cytotoxicity assay, SCC-15. In kind it is cell-based. Summed up:
as §1

In assay [5] the test system is human umbilical vein endothelial cells (HUVEC). The assay can be described thus: MTS cytotoxicity assay, HUVEC normal cells. In kind it is cell-based. The conditions noted are these: read-out: IC50 HUVEC, 48 h treatment. The gist of the method:
as §1

Assay [6] deals with HeLa cells. Put plainly: 7-AAD/annexin V flow cytometry apoptosis assay. The note with it: 100 nM. In kind it is cell-based, human. The gist of the method:
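HeLa cells seeded at 1 × 10^5 cells per mL, grown overnight, then exposed to test compound (25, 50 or 100 nM final) for 24, 36 or 48 h. Cells were washed in cold PBS, trypsinized, and stained with annexin V-FITC plus 7-AAD for 15 min at room temperature in the dark. Analysed by flow cytometry; apoptotic % = early (annexin V+) plus late (annexin V+/7-AAD+).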
For orientation: In flow cytometry, cells or beads pass a laser one at a time.

Assay [7] has as its system HeLa cells. Put plainly: Wound healing assay. Type of assay: cell-based, human. The conditions noted are these: serum starved. Summed up: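 HeLa cells seeded at 2.5 × 10^5 cells per mL and grown to about 90% confluence; monolayer scratched with p10 tips, washed twice in PBS. Serum-free medium with test compound (25, 50, 100 nM final) or DMSO for 48 h. Gaps photographed at 0, 24, 48 h (10× magnification); healing rate from change in wound area; three independent experiments.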

The next assay concerns p53. Put plainly: Western blotting, p53 expression in HeLa cells. In kind it is cell-based, human. The conditions noted are these: 25 nM, 50 nM and 100 nM, 48 h. Summed up:
(§2)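 HeLa cells seeded at 1 × 10^5 cells per mL overnight, then given test compound (25, 50, 100 nM final) for 48 h. Lysed on ice 20 min; protein quantified by BCA. Equal protein run on SDS-PAGE and transferred to PVDF, then blocked in 5% nonfat milk. Primary antibodies (p53, Bcl-2, Bax, GAPDH loading) overnight at 4 °C; peroxidase secondary 2 h; chemiluminescent detection.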
Background: A western blot detects proteins with antibodies after separation by electrophoresis.

Another assay deals with Bcl-2. Put plainly: Western blotting, Bcl-2 expression in HeLa cells. In kind it is cell-based, human. The conditions noted are these: 25 nM, 50 nM and 100 nM, 48 h. Summed up: as §2
The subject of a further assay is Bax. The assay can be described thus: Western blotting, Bax expression in HeLa cells. In kind it is cell-based, human. The note with it: 25 nM, 50 nM and 100 nM, 48 h. Summed up: as §2
The subject of assay [8] is 94 different cancer cell lines. The conditions noted are these: read-out: IC50 values against 94 different cancer cell lines; in vitro; cited from earlier work.
The subject of assay [9] is normal cells, such as HFL, PrEC, HMEC and HUVEC. The conditions noted are these: unless its concentration exceeded 5–10 μM; cited from earlier work.
In assay [10] the test system is Bel-7402, MCF-7 and MIA-PaCa cells. The note with it: 250 mg kg^−1, i.p.; cited from earlier work.
The test system of a further assay is BT20 cells. The conditions noted are these: 200 mg kg^−1, i.p.; cited from earlier work.
Setting [11] is: Homo sapiens, HeLa, 48 h, read-out: IC50 HeLa, MTS, 48 h treatment.
Setting [12] is: Homo sapiens, MCF7, 48 h, read-out: IC50 MCF-7, MTS, 48 h treatment.
Where [13] appears, read: Homo sapiens, HepG2, 48 h, read-out: IC50 HepG2, MTS, 48 h treatment.
Setting [14] is: Homo sapiens, SCC-15, 48 h, read-out: IC50 SCC-15, MTS, 48 h treatment.

Several values for one entry are separate records, joined by “and”; a condition that tells them apart may be missing. Equal entries are not always repeated. Where two headings read alike, the source gives them in different places.

For `COc1ccc(C[S+]([O-])c2ccc3ccccc3c2)cc1N` (stereo not shown) [12a, 2-Methoxy-5-((naphthalen-2-ylsulfinyl)methyl)aniline], the IC50 was found to be 173 ± 31 nM in [1] (setting [11]), 681 ± 48 nM in assay [2] (setting [12]), 434 ± 38 nM in assay [3] (setting [13]) and 148 ± 27 nM in assay [4] (setting [14]).
Consider `COc1ccc(CS(=O)(=O)c2ccc3ccccc3c2)cc1N` [12b, 2-Methoxy-5-((naphthalen-2-ylsulfonyl)methyl)aniline], for which the IC50 is 30 ± 5 nM in assay [1] (setting [11]), 110 ± 14 nM in assay [2] (setting [12]), 43 ± 7 nM in assay [3] (setting [13]) and 28 ± 6 nM in assay [4] (setting [14]).
As for `COc1ccc(C[S+]([O-])c2ccc3cc(Br)ccc3c2)cc1N` (stereo not shown) [12c, 5-(((6-Bromonaphthalen-2-yl)sulfinyl)methyl)-2-methoxyaniline], the 50% inhibitory concentration (IC50) in assay [1] (setting [11]) stood at 92 ± 9 nM; in [2] (setting [12]), 858 ± 88 nM; in assay [3] (setting [13]) it was 1310 ± 91 nM; in [4] (setting [14]) it was 264 ± 27 nM.
Taken in the same sequence, the figures for `COc1ccc(CS(=O)(=O)c2ccc3cc(Br)ccc3c2)cc1N` [12d, 5-(((6-Bromonaphthalen-2-yl)sulfonyl)methyl)-2-methoxyaniline] were 64 ± 5 nM, 95 ± 8 nM, 402 ± 35 nM and 78 ± 2 nM.
Taken in the same sequence, the figures for `COc1ccc(CSc2ccc3ccccc3c2)cc1N` [12e, 2-Methoxy-5-((naphthalen-2-ylthio)methyl)aniline] were 4060 ± 316 nM, 17500 ± 2320 nM, 42600 ± 3810 nM and 2210 ± 314 nM.
For the molecule `COc1ccc(C[S+]([O-])c2ccc3ccccc3c2)cc1NCC(=O)O` (stereo not shown) [15a, (2-Methoxy-5-((naphthalen-2-ylsulfinyl)methyl)phenyl)glycine], the IC50 in [1] (setting [11]) was 230 ± 4 nM; in assay [2] (setting [12]) it was 2030 ± 73 nM; in assay [3] (setting [13]), 5080 ± 318 nM; in assay [4] (setting [14]) it was 722 ± 29 nM.
As to `COc1ccc(CS(=O)(=O)c2ccc3ccccc3c2)cc1NCC(=O)O` [15b, (2-Methoxy-5-((naphthalen-2-ylsulfonyl)methyl)phenyl)glycine], the IC50 in assay [1] (read-out: IC50 HeLa, MTS, 48 h treatment) was found to be 64 ± 5 nM; in assay [2] (read-out: IC50 MCF-7, MTS, 48 h treatment) it was 29 ± 1 nM; in assay [3] (read-out: IC50 HepG2, MTS, 48 h treatment) it was 390 ± 13 nM; in assay [4] (read-out: IC50 SCC-15, MTS, 48 h treatment), 15 ± 2 nM; in assay [5], 1060 ± 48 nM. The “apoptotic values (early and late apoptotic states)” value in the assay on HeLa cells [6] (24 h) worked out at 9.2%; with HeLa cells [6] (36 h), 30.2%; in the assay on HeLa cells [6] (48 h) it was 53.2%. Further, the Wound healing rate in the assay with HeLa cells [7] (25 nM, 24 h, control 46.4) was 20.0% and 20.0 ± 3.5 %; in the assay with HeLa cells [7] (25 nM, 48 h, control 70.8), 32.0% and 32.0 ± 6.1 %; in the assay on HeLa cells [7] (50 nM, 24 h, control 46.4), 13.2 ± 2.2 %; with HeLa cells [7] (50 nM, 48 h, control 70.8), 15.5 ± 3.4 %; in the assay with HeLa cells [7] (100 nM, 24 h, control 46.4) it was 3.9% and 3.9 ± 3.0 %; in the assay with HeLa cells [7] (100 nM, 48 h, control 70.8) it was 4.4% and 4.4 ± 2.7 %. Further, the “levels of the proapoptotic protein p53” value in the assay on p53 was “increased significantly”. Moreover, in the assay on Bcl-2, the “expression of antiapoptotic protein Bcl-2” value is given as “down-regulation”. For the same molecule, the “expression of proapoptotic protein Bax” value in the assay on Bax is on record as “up-regulation”.
With `COc1cc(OC)c(/C=C/S(=O)(=O)Cc2ccc(OC)c(NCC(=O)O)c2)c(OC)c1` [Rigosertib, reference compound], the IC50 in assay [1] (setting [11]) is 65 ± 5 nM; in assay [2] (setting [12]), 22 ± 3 nM; in assay [3] (setting [13]), 108 ± 17 nM; in assay [4] (setting [14]) it was 35 ± 3 nM; in assay [8], 50 to 250 nM. For the same molecule, in assay [9], the “anti-proliferative effect on normal cells” value is listed as “little or no anti-proliferative effect”. The “tumor growth in mouse xenograft models” value in assay [10] was “significantly suppress tumor growth”. The “tumor growth in mouse xenograft model” value in the assay with BT20 cells is reported as “remarkably inhibit tumor growth”.
